According to ChEMBL document CHEMBL4145686, “Discovery of a Potent and Selective Steroidal Glucocorticoid Receptor Antagonist (ORIC-101)” (J Med Chem, 2018):
pEC50, pIC50: −log10 of the molar value.

Legend:
Androgen receptor = target: T1, Androgen receptor (Homo sapiens, UniProt P10275); assay: Agonist activity at AR in human MDA-MB-453 cells assessed as increase in CLDN8 gene expression at 111 to 333 nM incubated for 24 hrs by RT-qPCR method; assay type: cell-based; settings: mda-mb-453, 24 h, 0.333 µM
T1 sequence (P10275 whole entry): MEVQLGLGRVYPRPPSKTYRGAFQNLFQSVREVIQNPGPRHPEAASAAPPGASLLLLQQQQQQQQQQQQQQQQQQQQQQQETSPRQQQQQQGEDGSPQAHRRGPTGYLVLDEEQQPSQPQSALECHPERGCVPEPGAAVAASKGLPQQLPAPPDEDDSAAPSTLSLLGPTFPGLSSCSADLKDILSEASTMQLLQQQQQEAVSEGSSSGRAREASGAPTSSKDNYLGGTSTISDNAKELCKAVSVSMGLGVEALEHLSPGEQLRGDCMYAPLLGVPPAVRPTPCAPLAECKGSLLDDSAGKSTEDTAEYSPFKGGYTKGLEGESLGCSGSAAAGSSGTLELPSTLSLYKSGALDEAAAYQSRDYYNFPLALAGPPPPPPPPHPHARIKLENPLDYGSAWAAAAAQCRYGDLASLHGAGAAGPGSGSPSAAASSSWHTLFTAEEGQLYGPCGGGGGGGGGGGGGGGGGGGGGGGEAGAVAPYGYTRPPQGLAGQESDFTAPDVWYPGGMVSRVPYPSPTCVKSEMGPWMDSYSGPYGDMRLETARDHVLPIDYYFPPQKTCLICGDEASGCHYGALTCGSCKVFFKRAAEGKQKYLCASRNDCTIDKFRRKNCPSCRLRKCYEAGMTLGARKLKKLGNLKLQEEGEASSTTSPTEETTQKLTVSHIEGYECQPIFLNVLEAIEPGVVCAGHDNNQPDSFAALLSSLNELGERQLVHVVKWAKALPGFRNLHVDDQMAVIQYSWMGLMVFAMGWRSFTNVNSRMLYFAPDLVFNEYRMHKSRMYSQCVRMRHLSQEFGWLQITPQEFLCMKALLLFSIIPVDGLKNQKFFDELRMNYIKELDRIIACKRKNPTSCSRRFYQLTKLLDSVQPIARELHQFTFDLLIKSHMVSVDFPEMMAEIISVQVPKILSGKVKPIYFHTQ

Glucocorticoid receptor [1] = target: T2, Glucocorticoid receptor (Canis lupus familiaris, UniProt A0A8C0QLS2); assay: Antagonist activity at GR in dog PBMC assessed as reduction in dexamethasone-induced GILZ gene expression incubated for 6 hrs by RT-qPCR method; assay type: cell-based
T2 sequence (A0A8C0QLS2 whole entry): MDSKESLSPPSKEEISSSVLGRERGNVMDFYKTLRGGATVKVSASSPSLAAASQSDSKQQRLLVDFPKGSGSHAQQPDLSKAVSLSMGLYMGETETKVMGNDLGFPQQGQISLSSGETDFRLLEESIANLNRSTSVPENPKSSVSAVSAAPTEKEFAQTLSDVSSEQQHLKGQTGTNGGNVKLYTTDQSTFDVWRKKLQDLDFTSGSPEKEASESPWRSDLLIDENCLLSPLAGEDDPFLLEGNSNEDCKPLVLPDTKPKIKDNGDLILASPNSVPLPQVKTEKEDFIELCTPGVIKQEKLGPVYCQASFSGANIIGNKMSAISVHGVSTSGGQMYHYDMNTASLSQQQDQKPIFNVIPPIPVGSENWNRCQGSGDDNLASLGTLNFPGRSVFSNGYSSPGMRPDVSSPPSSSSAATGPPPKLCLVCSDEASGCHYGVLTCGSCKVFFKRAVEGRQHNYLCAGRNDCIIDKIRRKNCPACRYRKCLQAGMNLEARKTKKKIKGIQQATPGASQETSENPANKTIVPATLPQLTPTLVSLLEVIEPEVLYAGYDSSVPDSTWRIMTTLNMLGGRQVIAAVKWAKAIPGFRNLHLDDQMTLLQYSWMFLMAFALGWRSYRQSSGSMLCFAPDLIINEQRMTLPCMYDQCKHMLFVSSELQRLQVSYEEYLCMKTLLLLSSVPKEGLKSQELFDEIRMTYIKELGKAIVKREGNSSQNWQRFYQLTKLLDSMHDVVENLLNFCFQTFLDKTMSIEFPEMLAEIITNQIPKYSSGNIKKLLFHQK

[2] = Volume of distribution at steady state in rat at 0.5 mg/kg, iv; assay type: ADME, organism-based; settings: in vivo, read-out: Vdss
[3] = Unbound plasma concentration in nude mouse xenografted with human OVCAR5 cells at 25 to 75 mg/kg, po dosed as gavage and measured after 6 hrs; assay type: ADME, organism-based; settings: in vivo
How it was run: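 OVCAR5 xenograft mice received dexamethasone 0.5 mg/kg by intraperitoneal injection with or without a single oral gavage dose of the antagonist at 25, 50 or 75 mg/kg. Tumors and plasma collected 6 h later. Tumor FKBP5 mRNA measured by RT-qPCR. Unbound plasma concentration of the antagonist determined, n = 4 mice per group. FKBP5 effects tested by one-way ANOVA with Dunnett's test versus the vehicle group.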

[4] = AUC in mini pig at 10 mg/kg, po; assay type: ADME, organism-based, Sus scrofa; settings: in vivo
Glucocorticoid receptor [5] = target: T3, Glucocorticoid receptor (Homo sapiens, UniProt P04150); assay: Agonist activity at human GR expressed in CHO-K1 cells incubated for 20 hrs by luciferase reporter gene assay; assay type: cell-based
T3 sequence (P04150 whole entry): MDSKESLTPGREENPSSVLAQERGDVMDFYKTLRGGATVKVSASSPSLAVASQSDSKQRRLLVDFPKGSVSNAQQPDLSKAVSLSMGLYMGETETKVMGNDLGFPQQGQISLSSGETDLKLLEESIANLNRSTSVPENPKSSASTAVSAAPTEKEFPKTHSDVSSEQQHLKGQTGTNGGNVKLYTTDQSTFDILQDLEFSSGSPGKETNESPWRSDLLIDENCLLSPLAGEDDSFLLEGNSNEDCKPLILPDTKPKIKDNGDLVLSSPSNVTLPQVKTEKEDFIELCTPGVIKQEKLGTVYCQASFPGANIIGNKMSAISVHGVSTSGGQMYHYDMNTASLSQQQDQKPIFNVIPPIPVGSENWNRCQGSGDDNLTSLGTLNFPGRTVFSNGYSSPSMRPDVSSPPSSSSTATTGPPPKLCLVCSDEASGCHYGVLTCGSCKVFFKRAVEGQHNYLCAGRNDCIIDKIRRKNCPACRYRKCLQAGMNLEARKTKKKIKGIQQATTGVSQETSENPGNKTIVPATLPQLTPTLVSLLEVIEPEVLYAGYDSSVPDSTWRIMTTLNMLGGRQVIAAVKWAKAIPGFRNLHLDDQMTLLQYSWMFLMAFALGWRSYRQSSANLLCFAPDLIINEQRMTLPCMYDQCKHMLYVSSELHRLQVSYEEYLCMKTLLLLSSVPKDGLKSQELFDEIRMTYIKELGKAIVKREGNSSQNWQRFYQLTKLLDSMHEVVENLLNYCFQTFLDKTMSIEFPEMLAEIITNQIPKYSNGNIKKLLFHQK

[6] = Volume of distribution at steady state in mini pig at 0.5 mg/kg, iv; assay type: ADME, organism-based, Sus scrofa; settings: in vivo, read-out: Vdss
[7] = target: T4, glucocorticoid receptor (GR) (Homo sapiens, UniProt P04150); assay: Agonist activity at human GR expressed in CHO-K1 cells incubated for 20 hrs by luciferase reporter gene assay relative to dexamethasone; assay type: cell-based; settings: CHO-K1 cells expressing human GR
T4 sequence (P04150 whole entry): T3 sequence (P04150 whole entry)

**Q.** With `CC(C)N(C)c1ccc([C@H]2C[C@@]3(C)[C@@H](CC[C@@]3(O)C#CC(C)(C)C)[C@@H]3CCC4=CC(=O)CC[C@@H]4[C@H]32)cc1` as the compound, how does the Activity (Androgen receptor) read?
**A.** Not Active

**Q.** And the pIC50 (Glucocorticoid receptor [1])?
**A.** 7.46

**Q.** And the Vd [2]?
**A.** 4.6 L/kg

**Q.** What about the Cp(f) [3] of the same compound?
**A.** 0.02 to 0.12 µM

**Q.** And the AUC [4]?
**A.** 1720 ng·h/mL

**Q.** And the pEC50 (Glucocorticoid receptor [5])?
**A.** < 5.60

**Q.** And the Vd [6]?
**A.** 7.8 L/kg

**Q.** What about the Emax at 20 h [7] of the same compound?
**A.** 2.3%
